Measurements published in article PMC6044781 (ACS Omega, 2017).
Like-named read-outs stand apart in the source and are kept apart here.

How the values were obtained:
h-telo 12-mer quadruplex = assay: ITC with h-telo 12-mer quadruplex; format: binding, human; conditions: 25 °C, BMSG-SH-3: first line of two
Method in brief: (§1)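 Isothermal titration calorimetry at 25 °C in cacodylate/EDTA/KCl buffer, pH 7.0; solutions degassed under vacuum (160 mbar, 10 min). Test compound at 4 × 10^-4 M was injected in 5–10 μL aliquots (20 s each, 240 s apart, 60 s initial delay, 381 rpm) into DNA: 22-mer and 26-mer duplex at 1.0 × 10^-5 M, 12-mer at 0.5 × 10^-5 M. Dilution heat was subtracted and data fitted to a single-site model. Ka is mean ± SD of three runs.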

HEK 293T cells = assay: MTT cell survival assay, HEK 293T; format: cell-based; conditions: Homo sapiens
Method in brief: (§2)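 MTT survival assay: cells treated with increasing concentrations of test compound for 48 or 72 h at 37 °C. Medium was then replaced with fresh medium containing MTT for 4 h, formazan dissolved in DMSO, and absorbance read at 570 nm. IC50 determined at each time point.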

HeLa cells [1] = assay: Annexin V-FITC/PI apoptosis assay; format: cell-based, human; conditions: 1 μM, 24 h
Method in brief: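 HeLa cells seeded at 2 × 10^5 per 60 mm plate and treated with test compound at 1 μM. After 24 h, cells were harvested, washed twice in PBS and resuspended at 1 × 10^6 cells/mL in kit buffer. Annexin V-FITC/PI staining for 15 min in the dark at room temperature; Annexin V–FITC labelling quantified. Values are mean ± SEM.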

[2] = test system: 26-mer duplex DNA (DNA, duplex) CAATCGGATCGAATTCGATCCGATTG; assay: ITC; conditions: 25 mM KCl; 10 mM sodium cacodylate, 0.5 mM EDTA, pH 7.0, 25 °C
[3] = test system: h-telo 22-mer quadruplex (DNA, G4) AGGGTTAGGGTTAGGGTTAGGG; assay: ITC; conditions: 25 mM KCl; 10 mM sodium cacodylate, 0.5 mM EDTA, pH 7.0, 25 °C
HeLa cells [4] = assay: Cell cycle analysis by flow cytometry; format: cell-based, human; conditions: 1 μM, 24 h; for G2/M phase arrest (G2): control 7.6%
[5] = test system: F12T (5′-fluorescein-TAGGGTTAGGGT-3′-TAMRA) G-quadruplex; assay: FRET melting assay, F12T; format: binding, human; conditions: 2 μM ligand; for ΔTm F12T: no competitor; for ΔTm F12TComp12: with competitor complementary strand Compl 12
Method in brief: (§3)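 Dual-labelled oligos (5′-fluorescein/3′-TAMRA) at 0.25 μM in 10 mM sodium cacodylate, 0.5 mM EDTA, 25 mM KCl, pH 7.0, with or without 2 μM test compound. For competitor runs, each oligo was preincubated 24 h at 25 °C with 2 μM unlabelled complementary strand. Excitation 480 nm, emission 520 nm, read at 1 °C steps from 25 to 95 °C with 60 s equilibration per reading. ΔTm is the average of three determinations.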

[6] = test system: telomerase (from A549 cells); assay: TRAP-Lig assay; format: biochemical, human; conditions: read-out: TRAP assay IC50; telomerase inhibition, ligand 1–50 μM
duplex DNA 26-mer [7] = assay: SPR with duplex DNA 26-mer; format: binding; conditions: 25 °C, error ±15%
Method in brief: (§4)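 Surface plasmon resonance on streptavidin chips carrying 5′-biotin-T9-linked 22-mer telomeric or 26-mer duplex DNA, annealed at 95 °C and slowly cooled in 10 mM HEPES, 100 mM KCl, 0.005% IGEPAL, pH 7.4. Surfaces equilibrated 2 h at 20 μL/min, 25 °C. Test compound (1.0 × 10^-9 to 10^-6 M) injected for 300 s in random order; regeneration with 1 M NaCl in 50 mM NaOH. Sensorgrams fitted to a two-site model. Selectivity is the ratio of G4 to duplex binding constants. Triplicate runs, mean ± SEM.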

h-telo 22-mer quadruplex [8] = assay: ITC with h-telo 22-mer quadruplex; format: binding, human; conditions: for binding equilibrium constants from microcalorimetry: h-telo 22-mer quadruplex; for binding constant Ka × 10^6: h-telo 22-mer, 25 °C
Method in brief: as §1

A549 cells = assay: MTT cell survival assay, A549; format: cell-based; conditions: Homo sapiens
Method in brief: as §2

[9] = test system: F22T (5′-fluorescein-AGGGTTAGGGTTAGGGTTAGGG-3′-TAMRA) G-quadruplex; assay: FRET melting assay, F22T; format: binding, human; conditions: 2 μM ligand; for ΔTm F22T: no competitor; for ΔTm F22TComp22: with competitor complementary strand Compl 22
Method in brief: as §3

HeLa cells [10] = assay: MTT cell survival assay, HeLa; format: cell-based; conditions: Homo sapiens
Method in brief: as §2

duplex DNA 26-mer [11] = assay: ITC with duplex DNA 26-mer; format: binding; conditions: for binding constant Ka × 10^6: duplex DNA 26-mer, 25 °C
Method in brief: as §1

h-telo 22-mer quadruplex [12] = assay: SPR with h-telo 22-mer; format: binding, human; conditions: for KA: h-telo 22-mer, 25 °C, error ±15%; for KA h-telo 22/KA dsDNA: selectivity 22-mer quadruplex over DNA duplex, SPR
Method in brief: as §4

[13] = test system: h-telo 12-mer quadruplex (DNA, G4) TAGGGTTAGGGT; assay: ITC; conditions: 25 mM KCl; 10 mM sodium cacodylate, 0.5 mM EDTA, pH 7.0, 25 °C
[14] = A549, 48 h, read-out: IC50 at 48 h
[15] = A549, 72 h, read-out: IC50 at 72 h

Row | binding constant Ka × 10^6 (h-telo 12-mer quadruplex) | Ka [3] | IC50 [6] [µM] | Kd (duplex DNA 26-mer [7]) [µM] | binding equilibrium constants from microcalorimetry (h-telo 22-mer quadruplex [8]) [µM] | binding constant Ka × 10^6 (h-telo 22-mer quadruplex [8]) | binding constant Ka × 10^6 (duplex DNA 26-mer [11]) | Structure (SMILES) | IC50 (HEK 293T cells; 48 h, read-out: IC50 at 48 h) [µM] | IC50 (HEK 293T cells; 72 h, read-out: IC50 at 72 h) [µM] | apoptotic cells (Annexin V–FITC positive cells) (HeLa cells [1]) [%] | G2/M phase arrest (G2) (HeLa cells [4]) [%] | ΔTm F12T [5] [°C] | ΔTm F12TComp12 [5] [°C] | KA (duplex DNA 26-mer [7]) | IC50 (A549 cells; [14]) [µM] | IC50 (A549 cells; [15]) [µM] | ΔTm F22T [9] [°C] | ΔTm F22TComp22 [9] [°C] | IC50 (HeLa cells [10]; 48 h, read-out: IC50 at 48 h) [µM] | IC50 (HeLa cells [10]; 72 h, read-out: IC50 at 72 h) [µM] | other results
1 | 0.89 ± 0.11 10^6 M^–1 | 3.41 ± 0.22 × 10^6 M^-1 | > 50 | 55.2 | 3.41 | 3.41 ± 0.22 10^6 M^–1 | 0.88 ± 0.63 10^6 M^–1 | CN1CCN(c2ccc3nc(CN4C(=O)c5ccc6c7c(ccc(c57)C4=O)C(=O)N(Cc4nc5ccc(N7CCN(C)CC7)cc5[nH]4)C6=O)[nH]c3c2)CC1 [BBZ-AROCH2, 2,7-Bis((6-(4-methylpiperazin-1-yl)-1H-benzo[d]imidazol-2-yl)methyl)benzo[lmn]-[3,8]-phenanthroline-1,3,6,8(2H,7H)-tetraone] | > 100 | > 100 | 40 | 19.1 | 8 ± 0.4 | 10 ± 1.6 | 0.4 × 10^6 M^–1 | 79.5 | 74.8 | 7 ± 0.7 | 9 ± 0.5 | 92.7 | 86.5 | Ka [2]: 0.88 ± 0.63 × 10^6 M^-1; KA (h-telo 22-mer quadruplex [12]): 1.4 × 10^6 M^–1; KA h-telo 22/KA dsDNA (h-telo 22-mer quadruplex [12]): 3.5; Ka [13]: 0.89 ± 0.11 × 10^6 M^-1
2 | 0.61 ± 1.82 10^6 M^–1 | 6.35 ± 0.26 × 10^6 M^-1 | > 50 | 17.1 | 6.35 | 6.35 ± 0.26 10^6 M^–1 | 0.03 ± 0.10 10^6 M^–1 | CN1CCN(CCCN2C(=O)c3ccc4c5c(ccc(c35)C2=O)C(=O)N(CCCN2CCN(C)CC2)C4=O)CC1 [ALI-C3, 2,7-Bis(3-(4-methylpiperazin-1-yl)propyl)benzo[lmn][3,8]phenanthroline-1,3,6,8 (2H,7H)tetraone] | 12.2 | 8.9 | 35 | 15.7 | 5 ± 0.8 | 7 ± 0.5 | 0.1 × 10^6 M^–1 | 1.8 | 1.4 | 9 ± 1.2 | 11 ± 0.6 | 2.4 | 2.1 | KA (h-telo 22-mer quadruplex [12]): 8.7 × 10^6 M^–1; KA h-telo 22/KA dsDNA (h-telo 22-mer quadruplex [12]): 87.0; Ka [13]: 0.61 ± 1.82 × 10^6 M^-1
3 | 6.63 ± 2.39 10^6 M^–1 | 8.47 ± 0.65 × 10^6 M^-1 | 4.56 | 36.6 | 8.47 | 8.47 ± 0.65 10^6 M^–1 | 0.05 ± 0.65 10^6 M^–1 | CN1CCN(c2ccc3nc(-c4ccc(N5C(=O)c6ccc7c8c(ccc(c68)C5=O)C(=O)N(c5ccc(-c6nc8ccc(N9CCN(C)CC9)cc8[nH]6)cc5)C7=O)cc4)[nH]c3c2)CC1 [BBZ-ARO, 2,7-Bis(4-(6-(4-methylpiperazin-1-yl)-1H-benzo[d]imidazol-2-yl)phenyl)benzo[lmn][3,8]phenanthroline-1,3,6,8(2H,7H)-tetraone] | 77.9 | 63.4 | 74 | 15.8 | 13 ± 1.4 | 15 ± 0.5 | 0.6 × 10^6 M^–1 | 26.4 | 19.7 | 14 ± 0.5 | 16 ± 1.6 | 24.7 | 20.5 | Ka [2]: 0.05 ± 0.65 × 10^6 M^-1; sub-G1 phase accumulation (HeLa cells [4]; control 0.2%): 7.3%; affinity (ITC) (h-telo 22-mer quadruplex [8]; 22-mer quadruplex): 8.4 × 10^6 M^–1; binding affinity (ITC) (duplex DNA 26-mer [11]; duplex DNA): 5.0 × 10^4 M^–1; KA (h-telo 22-mer quadruplex [12]): 9.5 × 10^7 M^–1; KA h-telo 22/KA dsDNA (h-telo 22-mer quadruplex [12]): 158.3; Ka [13]: 6.63 ± 2.39 × 10^6 M^-1
